Only some compounds are listed: those with a hit (about 2% of all), similar ones and a draw of the others.
PLC-beta3 inh – inhibitors of human phospholipase C beta3 | 370,000 tested, 0.18% active | Q01970 | inhibition, % at 12.2 µM | Purified PLC-beta3, fluorogenic substrate, fluorescence | AID 720704; in the data active = inhibition above about 11%
Target sequence (Q01970 whole entry, looked up): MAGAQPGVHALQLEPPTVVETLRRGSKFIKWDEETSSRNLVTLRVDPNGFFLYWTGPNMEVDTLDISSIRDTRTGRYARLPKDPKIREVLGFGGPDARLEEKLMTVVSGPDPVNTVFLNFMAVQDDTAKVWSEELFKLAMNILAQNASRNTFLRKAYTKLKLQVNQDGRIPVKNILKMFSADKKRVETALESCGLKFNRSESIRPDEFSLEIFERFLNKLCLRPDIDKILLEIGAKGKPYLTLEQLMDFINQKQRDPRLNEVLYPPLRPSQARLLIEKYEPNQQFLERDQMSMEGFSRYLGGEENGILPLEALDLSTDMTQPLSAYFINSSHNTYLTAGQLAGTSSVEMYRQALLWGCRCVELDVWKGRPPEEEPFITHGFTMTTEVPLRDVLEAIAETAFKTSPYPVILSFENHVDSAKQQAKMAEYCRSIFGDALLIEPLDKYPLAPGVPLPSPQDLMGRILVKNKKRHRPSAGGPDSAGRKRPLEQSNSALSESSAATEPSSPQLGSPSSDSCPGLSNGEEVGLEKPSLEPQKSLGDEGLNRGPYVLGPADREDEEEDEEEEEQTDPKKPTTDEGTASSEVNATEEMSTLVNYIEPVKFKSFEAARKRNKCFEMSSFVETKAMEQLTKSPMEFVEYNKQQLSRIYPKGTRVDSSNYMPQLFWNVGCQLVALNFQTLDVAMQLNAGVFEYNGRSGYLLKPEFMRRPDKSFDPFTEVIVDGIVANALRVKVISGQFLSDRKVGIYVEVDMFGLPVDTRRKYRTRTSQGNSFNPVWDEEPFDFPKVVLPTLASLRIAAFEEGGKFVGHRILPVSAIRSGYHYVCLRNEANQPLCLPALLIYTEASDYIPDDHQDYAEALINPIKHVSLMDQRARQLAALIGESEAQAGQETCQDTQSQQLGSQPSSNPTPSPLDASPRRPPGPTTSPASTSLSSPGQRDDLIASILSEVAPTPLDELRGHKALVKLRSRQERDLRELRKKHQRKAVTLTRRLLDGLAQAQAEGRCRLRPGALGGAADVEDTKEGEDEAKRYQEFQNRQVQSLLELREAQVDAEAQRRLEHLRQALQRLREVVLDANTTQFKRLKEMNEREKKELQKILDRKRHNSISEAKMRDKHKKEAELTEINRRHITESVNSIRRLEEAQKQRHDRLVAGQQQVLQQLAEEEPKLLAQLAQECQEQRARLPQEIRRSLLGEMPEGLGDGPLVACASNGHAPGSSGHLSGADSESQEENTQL
VIM-2 inhibitor – inhibitors of Pseudomonas aeruginosa VIM-2 metallo-beta-lactamase. AID 1527. inhibition, % at 5.6 µM. 290,000 tested, 0.89% active. purified VIM-2, nitrocefin hydrolysis, epi-absorbance fluorescence;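 active = inhibition above the mean of all tested compounds plus 3 SD, cutoff set per screening run, cut at about 7.5% in these data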;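 also: red hydrolysis product quenches plate fluorescence so inhibitors raise well fluorescence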
PvdQ inh – blocks Pseudomonas aeruginosa PvdQ acylase activity. purified PvdQ acylase, fluorescence plate reader. inhibition, % at 10 µM. 340,000 tested, 0.063% active; in the data active = inhibition above about 30%, passing the limit was not always enough
PLCg1 inh – PLC-gamma1 (human) inhibition, primary screen; P19174; purified PLC-gamma1, fluorogenic substrate, fluorescence; inhibition, % at 12.2 µM; 370,000 tested, 0.84% active; AID 720700; in the data active = inhibition above about 9.5%
IMP-1 inh – blocks Pseudomonas aeruginosa IMP-1 metallo-beta-lactamase; inhibition, % at 5.6 µM; AID 1556; 290,000 tested, 0.45% active; purified IMP-1, nitrocefin hydrolysis, epi-absorbance fluorescence;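 active = inhibition above the mean plus 3 SD of all compounds in the same screening run, cut at about 4.5% in these data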
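Assay system: purified recombinant IMP-1 beta-lactamase. Input: IMP-1 0.2 nM before substrate addition. Buffer or medium: Zinc- and detergent-supplemented HEPES buffer, pH 7.1. Schedule: 25 °C, 15 min preincubation, 25 min reaction. Signal: Epi-absorbance fluorescence, 480 nm excitation, 530 nm emission. Evaluation: percent inhibition from optical density relative to buffer-blank wells.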
VIM-2 inh confirm – VIM-2 inhibition, confirmation assay; shares compounds with IMP-1 inh; purified VIM-2 enzyme, nitrocefin absorbance; inhibition, % at 5.6 µM; 200 tested, 73% active; in the data active = inhibition above about 8%
TEM-1 counter – blocks E. coli TEM-1 beta-lactamase, VIM-2 IMP-1 counter-screen; shares compounds with IMP-1 inh; nitrocefin absorbance inhibition; inhibition, % at 5.6 µM; 200 tested, 50% active; in the data active = inhibition above about 0.66%
IMP-1 confirm – confirmation of P. aeruginosa IMP-1 metallo-beta-lactamase inhibitors; shares compounds with IMP-1 inh; purified IMP-1 enzyme, absorbance substrate hydrolysis; inhibition, % at 5.6 µM; 200 tested, 60% active; AID 2189; in the data active = inhibition above about 4.9%
Numbers stand for hits; i = inactive; nt = no result given; + = active, no number.

SMILES | PLC-beta3 inh | VIM-2 inhibitor | PvdQ inh | PLCg1 inh | IMP-1 inh | VIM-2 inh confirm | TEM-1 counter | IMP-1 confirm
O=C(Nc1ccc(C(F)(F)F)cc1)c1ccc(NC(=O)C2CCCO2)cc1 (stereo unspecified) | nt | 9.1 | i | nt | 16 | 9.9 | i | 9.8
O=C1C2C(c3ccccc3)C=CC(c3ccccc3)C2C(=O)N1c1ccncc1 (stereo unspecified) | i | 25.1 | i | i | 65.1 | 11.1 | i | 28.8
CCCCC(Sc1nc(N)c(NC(=O)c2ccco2)c(=O)[nH]1)C(=O)O (stereo unspecified) | i | 12 | i | i | 12 | 25 | 1.7 | 36
Cc1c(O)ccc(C(=O)CN2CCN(Cc3ccc4c(c3)OCO4)CC2)c1O | i | 91 | i | i | 87 | i | i | i
CN(C)/C=C1\C=C2C(=O)c3ccccc3N2C1=O | i | 19.9 | i | i | 20.9 | 134.0 | + | 118.7
CN1/C(=C\C=C2/SC(=S)N(CC(=O)O)C2=O)C(C)(C)c2ccccc21 | i | 11 | i | i | 17 | 23 | 21 | 21
CCn1c(=S)sc2c(=O)n(CC(=O)Nc3ccccc3C(F)(F)F)c(C)nc21 | i | 21 | i | i | 41 | 19 | i | 24
CCN(CC)c1ccc2cc(-c3nnc(-c4ccccc4)o3)c(=O)oc2c1 | i | 8.4 | i | i | 8.3 | 33 | 43 | 26
N#CC(C#N)=C1C=C2C=C(N3CCOCC3)CCC2CC1 (stereo unspecified) | i | 20 | i | i | 17 | 64 | 76 | 60
COc1ccc(N=Nc2nc3cc(Br)c(Br)cc3n2C)c(OC)c1 | i | 10 | i | i | 9.3 | i | 5.6 | i
CN1CCN(C2=CC3=CC(=C(C#N)C#N)CCC3CC2)CC1 (stereo unspecified) | nt | 58 | i | nt | 67 | 62 | 66 | 63
O=C(OC12CCCN(C1)/C(=C/c1ccc(Cl)cc1)C2)c1ccno1 (stereo unspecified) | i | nt | nt | i | nt | nt | nt | nt
COc1ccc2c(Cl)c(C(=O)NCCCn3ccnc3)sc2c1Cl | i | 26 | i | i | 35 | 45 | i | 57
COc1ccc2[nH]c3c(c2c1)CCN[C@]31C(=O)N(Cc2cn(Cc3ccccc3)nn2)c2ccc(F)cc21 | i | nt | nt | i | nt | nt | nt | nt
O=C1c2ccccc2-c2onc3ccc(NCCCn4ccnc4)c1c23 | nt | 55 | nt | nt | 4.6 | 89 | 69 | 56
Cc1csc(=O)n1CCC(=O)NCc1ccc(F)cc1 | i | nt | i | i | nt | nt | nt | nt
O=C(Nc1nc2ncccn2c1-c1ccccc1)c1ccc(F)cc1 | i | nt | nt | i | nt | nt | nt | nt
COC(=O)[C@]12C[C@H](CC(=O)NCCCCc3ccccc3)C(=O)N(Cc3ccco3)C1=C[C@H](C(C)(C)C)O[C@@H]2C | i | nt | nt | i | nt | nt | nt | nt
CCOC(=O)c1c2c3c(cccc3n(C)c1=O)C(=O)c1ccccc1-2 | i | 14.7 | i | i | 21.0 | 19.6 | 1.4 | 7.9
Cc1ccc(N=Cc2sc(O)c3ccccc23)cc1 | i | 8.4 | i | i | 23.7 | 14.1 | i | i
Cc1cccn2c(=O)c3cc(C(=O)NCCCn4ccnc4)n(C)c3nc12 | i | 10 | i | i | 23 | 32 | i | i
C[C@H]1C2CC(OC(=O)Nc3ccccc3C(F)(F)F)C(C2)[C@H]2CCCCN21 (stereo partly specified) | i | nt | nt | i | nt | nt | nt | nt
COC(=O)CSc1nnc(-c2ccc(NS(=O)(=O)c3ccc(C(C)(C)C)cc3)cc2)o1 | i | nt | nt | i | nt | nt | nt | nt
CCOc1ccccc1NC1=NC2CS(=O)(=O)CC2S1 (stereo unspecified) | i | i | i | i | i | nt | nt | nt
CC(=O)Nc1sc2c(c1-c1nc3ccccc3s1)CCN(C(C)C)C2 | nt | 17.8 | i | nt | 4.5 | 15.1 | i | i
CCN(CC)c1ccc2cc(-c3nc4ccccc4[nH]3)c(=O)oc2c1 | nt | 13 | i | nt | 18 | 61 | 105 | 59
COc1ccc(S[C@]2(C(=O)N3CCCC3)CC(=O)N(C(=O)Nc3ccc(C)c(Cl)c3)[C@@H]2c2ccc(OC)cc2)cc1 | i | nt | nt | i | nt | nt | nt | nt
Cc1ccc2c(c1)C1CS(=O)(=O)N(C3CCCC3)C(=O)N1C2 (stereo unspecified) | i | nt | nt | i | nt | nt | nt | nt
